Assay results taken from the array DNA melting data of Ke et al. (doi:10.1101/2024.01.08.574731).

How the values were obtained:
[1] = folding enthalpy; higher = less favourable; fluorescence melt of hairpins on a sequencing array, two-state fit; conditions: sodium 0.088 M
Summary of the method: (§1)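 Cy3 signals were normalised both to pre-quench Cy3 and to control constructs. They came from library hairpins carrying annealed Cy3 and quencher oligos on a sequenced MiSeq flow cell, imaged in 50 mM Na-HEPES pH 8.0, 25 mM NaCl, in 2.5 °C steps up to 60 °C. Bootstrapped two-state fits gave melting temperature and folding enthalpy, and four replicates were combined by inverse variance. Fitted temperatures were then raised by 9.35 °C to match UV melts.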

[2] = melting temperature; fluorescence melt of hairpins on a sequencing array, two-state fit, raised by 9.35 °C to match UV melts; conditions: sodium 0.088 M
Summary of the method: as §1

Row | Sequence | folding enthalpy [1] [kcal/mol] | Tm [2] [°C]
1 | GATCGATCTTCGATC ((((((...)))))) | -33.6 | 52.5
2 | GACTATGGAAACATAGTC (((((((....))))))) | -46.8 | 54.5
3 | GAAAACGAAAGTTCTTTC ((((((....)))..))) | -15.9 | 28.9
4 | GCGGAAGACCGC ((((....)))) | -18.5 | 52.8
5 | GAAAAGCGAAAGCTCTTC (((.(((....))).))) | -15.4 | 36.5
6 | GCACCCGGAAACGGGCGC ((.((((....)))).)) | -38 | 61.5
7 | GATCGGTGCCCGATC ((((((...)))))) | -40.8 | 58
8 | GATCGTCGCTACGATC ((((((....)))))) | -41.6 | 55
9 | GGACACCCGAAAGGGTCC (((..(((....)))))) | -11.5 | 40.9
10 | GTCTCCGAAAGGACAGAC ((((((....)))..))) | -17.3 | 37.2
11 | GGAAGTGAAAACTTCC ((((((....)))))) | -37.3 | 56.4
12 | GCATAGCGAAAGCTAGGC ((.((((....)))).)) | -27.1 | 67
13 | GGCTCTGAAAAGAGCC ((((((....)))))) | -38.3 | 68.9
14 | GGTAACGAAAGTTGCACC ((((((....)))..))) | -14.1 | 35.1
15 | GCTTTCGAAAGAATAGC ((((((....))).))) | -23.9 | 38.2
16 | GTTCAGCCGAAAGGCAAC (((..(((....)))))) | -7.39 | 31.4
17 | GGTGGACGAAAGTCACC (((.(((....)))))) | -25.5 | 55.3
18 | GACGAAGGAAACTTTGTC (((.(((....))).))) | -28.3 | 41.6
19 | GCTAACGAAAGTTAGC ((((((....)))))) | -35.1 | 66.8
20 | GGATTCGAAAGAAAATCC ((((((....)))..))) | -21.4 | 29.9
21 | GATCGCTACGGCGATC ((((((....)))))) | -40.5 | 67.8
22 | GATCGGAGTACCGATC ((((((....)))))) | -37.9 | 57.5
23 | GTCTGGACGAAAGTCGAC (((..(((....)))))) | -17.6 | 38.4
24 | GGGGCTGGAAACAACCCC ((((.((....)).)))) | -41.2 | 49.2

Row | Sequence | folding enthalpy [1] [kcal/mol] | Tm [2] [°C]
25 | CCAATGAAAATTGG (((((....))))) | -18.1 | 41.9
26 | GATCGCAATGGCGATC ((((((....)))))) | -35.6 | 67.4
27 | GCAGTCCGAAAGGAATGC (((.(((....))).))) | -38.1 | 62.1
28 | GGATCCGAAAGGATTCC ((((((....))).))) | -30.2 | 51.7
29 | GATCACTTAGTGATC ((((((...)))))) | -37 | 58.6
30 | GAGCCCGAAAGGGTACTC ((((((....)))..))) | -13.1 | 43.1
31 | GCGGGCCCCCGC ((((....)))) | -23.5 | 64.4
32 | GATCAGCGCACTGATC ((((((....)))))) | -40.4 | 52.5
33 | GCAGAAGCGAAAGCTTGC (((..(((....)))))) | -16.2 | 47.2
34 | GTATCGGGAAACTGATGC (.(((.(....).))).) | -29.6 | 33.1
35 | GATCAGAATCCTGATC ((((((....)))))) | -31 | 46.9
36 | GCCTGCGAAAGCAGTGGC ((((((....)))..))) | -14.8 | 57.1
37 | GCATTAGGAAACTAACGC ((.((((....)))).)) | -22.6 | 31.7
38 | GTCGGACCGAAAGGTGAC (((..(((....)))))) | -18 | 41.3
39 | GGAAATTCGAAAGAATCC (((..(((....)))))) | -9.79 | 26
40 | GATCAACTGTTGATC ((((((...)))))) | -36.1 | 44.2
41 | GATCTGGCCACAGATC ((((((....)))))) | -39.6 | 59.8
42 | GCGGGTGGCCGC ((((....)))) | -15.8 | 62.1
43 | GCGATGCGAAAGCTACGC (((..((....))..))) | -18.1 | 65
44 | GCTTAGCGAAAGCCATGC ((.(.((....)).).)) | -11.2 | 29.6
45 | GCCCGTCGAAAGACTGGC (((.(((....))).))) | -48.7 | 55.4
46 | GTATTCGAAAGAATTTAC ((((((....)))..))) | -12.2 | 27.5
47 | GATCTCTTGTGAGATC ((((((....)))))) | -48.6 | 53.1
48 | GATGCCGAAAGGCGGATC ((((((....)))..))) | -10.5 | 40.5

Row | Sequence | folding enthalpy [1] [kcal/mol] | Tm [2] [°C]
49 | AATCCGAAAGGATT (((((....))))) | -17.8 | 52
50 | GATCCGGAACCGGATC ((((((....)))))) | -39.9 | 62.5
51 | GATGTACCGAAAGGTATC (((..(((....)))))) | -14 | 32.2
52 | GCTAGCGAAAGCTTAGC ((((((....))).))) | -22.1 | 52.5
53 | GCTCGCCGAAAGGCTAGC (((.(((....))).))) | -27.9 | 54.6
54 | GAGAGGGGAAACCCTTTC ((.((((....)))).)) | -16.8 | 36.4
55 | GGGTATGGAAACATGCTC (.(.(((....))).).) | -23.1 | 33.4
56 | GCCGTGCGAAAGCCGGGC (((..((....))..))) | -15.1 | 65.3
57 | GTTAATGAAAATTAAC ((((((....)))))) | -25.9 | 40.1
58 | GGTTACGGAAACATAACC (((((.(....).))))) | -17 | 35.8
59 | GTTCCCGGAAACAGGAAC (((((.(....).))))) | -32.5 | 39.5
60 | GTCGCGGGAAACCACGAC ((((.((....)).)))) | -43.8 | 53.4
61 | GGCTCTCGAAAGAGTGCC (((.(((....))).))) | -49.1 | 58.1
62 | GGGGTACGAAAGTAGCCC (((.(((....))).))) | -42.7 | 67.7
63 | GAGTAGGGAAACCTACCC (.(((((....))))).) | -15.4 | 35.1
64 | GTAGGGGGAAACCCTTGC (.(.(((....))).).) | -13.2 | 31.9
65 | GATCCGAAAGGATC (((((....))))) | -29.5 | 66.8
66 | GATCTCTTCTGAGATC ((((((....)))))) | -39.8 | 54.7
67 | GCGTAATTACGC ((((....)))) | -30 | 51.7
68 | GATCGCAGACGCGATC ((((((....)))))) | -30.9 | 67.8
69 | AGTGTGAAAACACT (((((....))))) | -19.5 | 49.7
70 | GTATCTGGAAACGGATAC (((((.(....).))))) | -38 | 44.8
71 | ATGGGGAAACCCAT (((((....))))) | -23.4 | 47.3
72 | GAGATCGGAAACGGTCTC ((((.((....)).)))) | -44.5 | 51.3

Row | Sequence | folding enthalpy [1] [kcal/mol] | Tm [2] [°C]
73 | GATCTAGTGATAGATC ((((((....)))))) | -34.5 | 45.7
74 | GATCACAAGTGTGATC ((((((....)))))) | -39 | 56.4
75 | GTCATGGGAAACTGTGAC ((((..(....)..)))) | -32.9 | 39.1
76 | GATCCTAACGAGGATC ((((((....)))))) | -44.8 | 50.6
77 | GATCGATAGGTCGATC ((((((....)))))) | -42.2 | 53
78 | GCTCTGCGAAAGCCTAGC (((..((....))..))) | -14.7 | 36.6
79 | GATCATCATCATGATC ((((((....)))))) | -34.8 | 45
80 | GTGAGGGGAAACCCCCAC (((.(((....))).))) | -31.5 | 49.2
81 | GATCCGACGCGGATC ((((((...)))))) | -37.3 | 56.8
82 | GATCGTAAGCACGATC ((((((....)))))) | -36.4 | 53.9
83 | GATTGGCCGAAAGGCATC (((..(((....)))))) | -9.53 | 28.5
84 | GCGACAGATCGC ((((....)))) | -20.7 | 47.9
85 | GAGTGTCCGAAAGGACTC (((..(((....)))))) | -8.71 | 31.9
86 | GCTTGGCGAAAGCCGGGC ((..(((....)))..)) | -20.6 | 59.2
87 | GGTGTCGAAAGACATACC ((((((....)))..))) | -13.9 | 43.5
88 | CGTACCCGGAAACGGACG (((..(((....)))))) | -12.3 | 31.8
89 | GTGCACGAAAGTGGCCAC ((((((....)))..))) | -13.3 | 40.6
90 | GAAAGCCGAAAGGCTTC (((.(((....)))))) | -9.06 | 50.2
91 | GATTTGCGAAAGCACATC (((.(((....))).))) | -19.9 | 43.9
92 | GGGTAAGGAAACTTGCCC (((.(((....))).))) | -36.6 | 50.5
93 | GCTCCACGAAAGTGAGC (((.(((....)))))) | -26.2 | 54
